RGS4 pot: potentiators or activators of RGS4 | hit rate 0.92% among 310,000 | HEK293 M3R/inducible RGS4, carbachol calcium flux Fluo4; hits give low values | AID 463111 | B-score at 10 µM;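 active = B-score of the integrated calcium signal more than 4 SD below the library mean, with starting fluorescence not abnormally high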;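 note: negative B-score means reduced calcium response which marks RGS4 activation or potentiation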
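System – HEK293 FlpIn-TREx cells, stable M3R, doxycycline-inducible RGS4 · Reagent – ECmax carbachol challenge · Times – compound preincubation 20 min at room temperature before agonist · Technique – Fluo4 fluorescence kinetic imaging of calcium · Measure – B score of integrated Fluo4 ratio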
MrgX1 antagonist: antagonists of human MrgX1 receptor. MRGX1-HEK293 calcium flux, Fluo-4, BAM8-22 antagonism; hits give low values. B-score at 10 µM. hit rate 1.3% among 310,000;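 active = calcium-response B-score plate-corrected more than 3 library SD below zero, starting fluorescence within 5 deviations, no agonist response on first addition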;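 note: peak minus trough fluorescence over baseline after final BAM8-22 challenge near maximal dose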
Target sequence (Q96LB2 whole entry, looked up): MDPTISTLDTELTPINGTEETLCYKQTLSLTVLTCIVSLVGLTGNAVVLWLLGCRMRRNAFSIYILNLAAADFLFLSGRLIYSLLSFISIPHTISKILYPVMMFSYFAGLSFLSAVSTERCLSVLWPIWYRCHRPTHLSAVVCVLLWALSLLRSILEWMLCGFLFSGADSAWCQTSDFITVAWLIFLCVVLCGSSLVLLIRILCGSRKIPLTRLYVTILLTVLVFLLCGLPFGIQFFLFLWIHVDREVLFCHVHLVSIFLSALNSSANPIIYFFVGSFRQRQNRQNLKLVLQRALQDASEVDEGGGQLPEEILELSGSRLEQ
MrgX1 PAM: allosterically activates human MrgX1 receptor signaling. MrgX1-HEK293, Fluo-4 calcium flux, FDSS; hits give high values. B-score at 10 µM. hit rate 0.63% among 310,000. AID 588675;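 active = plate-corrected calcium response at least 3 library SD above typical, normal starting fluorescence, not activating the receptor alone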;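 note: compound read alongside a low EC10 to EC30 dose of BAM8-22 agonist; peak minus trough fluorescence over baseline measured at the second addition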
MrgX1 agonist: human MrgX1 receptor agonism, primary screen; Q96LB2; MrgX1-HEK293 cells, Fluo-4 calcium fluorescence, agonist mode; hits give high values; B-score at 10 µM; hit rate 0.44% among 310,000;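 active = calcium response B-score plate-corrected fluorescence ratio at least 3 library SD, with starting fluorescence B-score inside 5 SD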
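Test system: HEK293 cells stably expressing human MrgX1 receptor; Input: fifteen thousand cells per well; Dosing: compound delivered in addition one of three; Schedule: overnight seeding, then 1 h dark dye loading; Technique: Fluo-4 NW calcium fluorescence; Measure: B-scored fluorescence response ratio; Controls: positive and negative controls per plate.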
RGS4 block: inhibitors of human RGS4. P49798. B-score at 10 µM. HEK293 M3R/RGS4 inducible, Fluo-4 calcium flux; hits give high values; triggered by carbachol at its EC20. hit rate 0.45% among 310,000. AID 463165;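 active = B-score, a plate-corrected calcium signal, over three deviations above library mean, with baseline fluorescence within five deviations of library mean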;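 note: RGS4 expression induced by doxycycline in cells with stable M3 receptor; B-score is computed from the integrated fluorescence ratio over baseline after carbachol; higher B-score means a larger calcium signal and so more RGS4 inhibition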
Target sequence (P49798 whole entry, looked up): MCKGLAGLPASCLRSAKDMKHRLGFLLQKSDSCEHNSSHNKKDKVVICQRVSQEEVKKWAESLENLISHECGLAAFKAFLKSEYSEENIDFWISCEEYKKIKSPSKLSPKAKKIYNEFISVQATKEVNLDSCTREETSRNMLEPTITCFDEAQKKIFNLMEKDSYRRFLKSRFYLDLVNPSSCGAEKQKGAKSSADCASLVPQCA
MrgX1 antag conf: confirmation of human MrgX1 receptor antagonists; AID 602420; hit rate 19% among 2,300; shares compounds with MrgX1 antagonist; MrgX1-HEK293, BAM8-22 calcium flux, Fluo-4; hits give low values; remaining BAM8-22 calcium response % of control (hits give low values), % at 10 µM;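 active = remaining agonist calcium response no higher than 100% minus 3 SD of agonist-only control wells, with starting fluorescence near control levels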;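 note: agonist BAM8-22 given at a near maximal EC90 to ECmax level; peak minus minimum fluorescence divided by baseline after agonist addition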
HEK293 Ca flux: counter-screen for MrgX1 antagonists: effect in parental HEK293 cells | hit rate 2% among 4,000 | shares compounds with MrgX1 antagonist | fluorescence ratio F(max-min)/F0 at 10 µM | Fluo-4 calcium fluorescence, FDSS;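 active = duplicate-averaged calcium fluorescence ratio at least three times the standard deviation of buffer wells, a nonspecific response in parental cells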
HEK293 Ca counter: MrgX1 allosteric activator counter-screen hit in parental HEK293 cells. shares compounds with MrgX1 antagonist. parental HEK293 calcium flux, Fluo-4 fluorescence ratio; hits give high values. fluorescence ratio F(max-min)/F0 at 10 µM. hit rate 0.4% among 4,000. AID 624114;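 active = calcium fluorescence ratio, averaged over duplicates, at least 3 SD of the buffer-well ratio, meaning a nonspecific response in receptor-free cells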;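 note: untransfected parental HEK293 lacking MrgX1 used as counterscreen for MrgX1 allosteric activators; fluorescence change taken during the second addition on a kinetic imager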
HEK293 Ca cntr2: activity in parental HEK293 cells lacking MrgX1 receptor; fluorescence ratio F(max-min)/F0 at 10 µM; shares compounds with MrgX1 antagonist; Fluo-4 calcium fluorescence (FDSS); hits give high values; hit rate 8.7% among 4,000;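 active = calcium fluorescence ratio at least three times the spread of buffer wells, meaning a non-specific response in parental cells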
The depositor's hits bear a star; i = inactive; . = no result given. Most compounds without a hit are left out; they make up all but 3.5% or so of the library.

SMILES	RGS4 pot	MrgX1 antagonist	MrgX1 PAM	MrgX1 agonist	RGS4 block	MrgX1 antag conf	HEK293 Ca flux	HEK293 Ca counter	HEK293 Ca cntr2
O=C(NCCCN1CCCC1)c1cc2c(Cl)nc3ccccc3c2s1	i	-7.7*	i	i	i	i	i	i	i
COc1ccccc1CNC(=O)[C@@H]1CCCN1S(=O)(=O)c1ccc(C)cc1	i	-6.6*	i	i	i	i	i	i	i
Cn1c(=O)n(CCOc2ccc(Cl)cc2Cl)c2ccccc21	i	i	i	i	i	.	.	.	.
COC(=O)c1cccnc1NC(=S)NC1CCCCC1	i	-4.8*	i	i	i	i	i	i	i
Cc1ccc(-c2ccccc2)n1-c1ccc(C(=O)O)cc1	i	-4.6*	i	i	i	78%*	i	i	i
O=C(Nc1ccc2c(c1)OCCO2)c1cc(-c2ccccc2)nc2ccccc12	i	-5*	i	i	i	i	i	i	i
Cc1cc(NC(=O)c2cc3cccc([N+](=O)[O-])c3[nH]2)ccc1F	i	i	i	i	i	.	.	.	.
Cc1cccc(C(=O)Nc2scc(-c3ccc(Br)cc3)c2C(=O)O)c1	i	i	i	i	i	.	.	.	.
CN(CC(=O)NCc1ccccn1)S(=O)(=O)c1ccc(Br)cc1	i	i	i	i	i	.	.	.	.
COC(=O)c1c(C)c(OC(=O)c2c(C)cc(O)c(C=O)c2O)cc(C)c1O	i	i	i	i	i	.	.	.	.
CN(C(=O)COC(=O)C1CCN(S(=O)(=O)c2ccc3c(c2)OCCO3)CC1)C1CCS(=O)(=O)C1 (stereo not given)	i	i	i	i	i	.	.	.	.
OC(CCN1CCCCC1)(c1ccccc1)c1ccccc1	i	-7.1*	i	i	i	i	i	i	i
COc1ccccc1NC(=O)c1cc(Cl)ccc1NC(=O)c1ccco1	i	i	i	i	i	.	.	.	.
CC1(c2ccc(OC(F)F)cc2)NC(=O)N(CC(=O)Nc2ccc3c(c2)OCO3)C1=O (stereo not given)	i	-6.3*	i	i	i	i	i	i	i
O=C(NCC1CCCN1S(=O)(=O)c1ccccc1)c1cccc(Cl)c1 (stereo not given)	i	i	i	i	i	.	.	.	.
CCn1cc(CN2CCc3c([nH]c4ccccc34)C2c2cccc(OC)c2OC)c(C)n1 (stereo not given)	i	-5.4*	i	i	i	i	i	i	i
CCC/C=C1/CCCOC(C(=O)NCc2ccc(S(C)(=O)=O)cc2)(C(F)(F)F)C1 (stereo not given)	i	i	i	i	i	.	.	.	.
Cc1ccnc(N2CCC(C(=O)Nc3ccc(Oc4ccccc4)cc3)CC2)n1	i	i	i	i	i	.	.	.	.
CC12CCC(=O)N1C(C(=O)N1CCN(S(=O)(=O)c3ccc(Br)cc3Cl)CC1)CS2 (stereo not given)	i	i	i	i	i	.	.	.	.
Cc1cc(NS(=O)(=O)c2ccc(NC(=O)CCCOc3cccc(C)c3C)cc2)no1	i	i	i	i	i	.	.	.	.
CC(=O)Nc1ccc2c(c1)CCCC2=O	i	-4.6*	i	i	i	77%*	i	i	i
Cc1cccc(NC(=O)COc2coc(CN3CCN(c4ccccc4)CC3)cc2=O)c1C	i	i	i	i	i	.	.	.	.
CC1CCN(S(=O)(=O)CCNC(=O)c2ccc(F)cc2)CC1	i	i	i	i	i	.	.	.	.
Cc1cc(/C=C2/NC(=O)NC2=O)c(C)n1-c1ccccn1	i	i	i	i	i	.	.	.	.
CCOC(=O)CN1C(=O)N[C@@H](c2cccc(C(F)(F)F)c2)[C@@H](C(=O)OC)[C@H]1C	i	-6.1*	i	i	i	i	i	i	i
SMILES	RGS4 pot	MrgX1 antagonist	MrgX1 PAM	MrgX1 agonist	RGS4 block	MrgX1 antag conf	HEK293 Ca flux	HEK293 Ca counter	HEK293 Ca cntr2
COc1ccc(C2C=C(C)Nc3ncnn32)cc1 (stereo not given)	i	i	i	i	i	.	.	.	.
Cc1cc(NCCO)c2ccccc2n1	i	-4.6*	i	i	i	i	i	i	i
Cc1cccn2c(=O)c(C=Nc3ccc(Cl)cc3)c(NCCO)nc12	i	i	i	i	i	.	.	.	.
CC(C)OC(=O)CSc1nc2c(c(C3CC=CCC3)c1C#N)CCC2 (stereo not given)	i	-6.2*	i	i	i	i	i	i	i
CC(C)CN(C(=O)CCCSc1nc2ccccc2[nH]1)c1c(N)n(Cc2ccccc2)c(=O)[nH]c1=O	i	i	i	i	i	.	.	.	.
Cc1cc(=O)oc2c3c(cc(OCC(=O)NCc4ccncc4)c12)OC(C)(C)CC3	i	-4.9*	i	i	i	76%*	i	i	i
CCn1c(SCC(=O)Nc2cccc(C)n2)nc2c1c(=O)n(C)c(=O)n2C	i	-5.9*	i	i	i	i	i	i	i
Cc1ccc(NC(=O)C2CC(O)CN2C(=O)OCc2ccccc2)cc1C (stereo not given)	i	.	.	.	i	.	.	.	.
CCC(=O)OCCNc1cc(SCCC(=O)OC)c2nonc2c1[N+](=O)[O-]	i	i	i	i	i	.	.	.	.
O=C(COc1ccccc1)Nc1cccc(-c2nc3cc4ccccc4cc3[nH]2)c1	i	-5.1*	i	i	i	78%*	i	i	i
COc1ccc(CN2CCC(N3CC(C)OC(C)C3)CC2)c(OC)c1 (stereo not given)	i	-4.8*	i	i	i	i	i	i	i
O=c1ccc(Oc2nc(N3CCCCC3)nc(N3CCCCC3)n2)n[nH]1	i	-5.5*	i	i	i	i	i	i	i
Cc1cc(S(=O)(=O)Nc2ccc(C(=O)N3CCN(c4ccccc4O)CC3)cc2)ccc1F	i	-4.7*	i	i	i	82%*	i	i	i
CN1CCN(c2ccc(Cl)cc2NS(=O)(=O)c2ccccc2Cl)CC1	i	-5.3*	i	i	i	81%*	i	i	i
CC1C[C@@]2(NC(=O)NC2=O)C(C)CN1C (stereo not given in full)	i	-5.5*	i	i	i	i	i	i	i
CC(Oc1ccc(Br)cc1)C(=O)Nc1ccc(S(=O)(=O)N(C)C2CCN(C)CC2)cc1 (stereo not given)	i	-16*	i	i	i	i	i	i	48*
Cc1ccc(-n2c(SCC(=O)NC3CCS(=O)(=O)C3)nc3ccccc3c2=O)cc1C (stereo not given)	i	i	i	i	i	.	.	.	.
Cc1ccc2c(c1)sc(-c1ccc(N(C)C)cc1)[n+]2C	i	-11*	i	i	i	i	0.66*	i	i
CCN(CC(=O)Nc1c(F)cccc1F)C(=O)COc1cccc2c1OC(C)(C)C2	i	-5.4*	i	i	i	i	i	i	i

Screening results: PubChem, Johns Hopkins Ion Channel Center
